How the values were obtained:
[1] = test system: 4T1 murine triple negative breast cancer cells; assay: Resazurin cell viability assay on 4T1 cells; assay type: cell-based; details: Mus musculus, 4T1, 72 h, read-out: IC50 4T1
In short: (§1)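 Cells were seeded in 96-well plates (4T1 10,000, A549 10,000, HL-60 20,000 per well), with adherent lines settling overnight. Test compound came from a 10 mM DMSO stock, serially diluted in medium to 1.56–50 µM (some 39 nM–12.5 µM), for 72 h; three biological replicates. Resazurin (0.15 mg/ml stock, 20 µl per 100 µl) ran 2 h at 37 °C, read at 530/580 nm. Viability was set against untreated and blank wells; IC50 from curves.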

[2] = test system: HL‐60 human acute promyelocytic leukemia cells; assay: Resazurin cell viability assay on HL-60 cells; assay type: cell-based; details: HL-60, 72 h, read-out: IC50 HL‐60
In short: as §1

[3] = test system: 4T1, A549, and HL‐60 cells; assay type: cell-based; details: resazurin assay, 72 h, up to 50 µM, three cancer cell lines
In short: as §1

HL‐60 cells [4] = assay: Annexin V / propidium iodide flow cytometry; assay type: cell-based, human; details: 6 µM, 24 h; for Early apoptotic cells (AnnV+/PI−) / Late apoptotic cells (AnnV+/PI+) / Living cells (AnnV−/PI−) / Necrotic cells (AnnV−/PI+): mean ± SD; for Early apoptotic cells (AnnV+/PI−): untreated 1.9 ± 0.5%; for Late apoptotic cells (AnnV+/PI+): untreated 9.5 ± 2.7%; for Living cells (AnnV−/PI−): untreated 85 ± 3.9%; for Necrotic cells (AnnV−/PI+): untreated 3.6 ± 1.6%
In short: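 HL-60 cells (100,000) were treated for 24 h at 1, 3 or 6 µM, then resuspended in Annexin V binding buffer (0.01 M HEPES, 0.14 M NaCl, 2.5 mM CaCl2). Annexin V-Alexa 488 was added for 15 min in the dark at room temperature, then PI (10 µg/ml). Quadrant percentages were taken by flow cytometry; three biological replicates, mean ± SD; two-tailed t test against untreated.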

HL‐60 cells [5] = assay: Sub-G1 DNA fragmentation analysis by flow cytometry; assay type: cell-based, human; details: 6 µM, 72 h; mean ± SD; untreated 11.7 ± 1.2%
HL‐60 cells [6] = assay: Cell cycle analysis by flow cytometry; assay type: cell-based, human; details: 72 h; for Cells in G2/M phase: untreated 17.3 ± 1.7%
HL‐60 cells [7] = assay: Mitochondrial membrane depolarization by JC-1 staining; assay type: cell-based, human; details: 16 h, untreated 7.6 ± 0.6%; for Cells with green JC‐1 accumulation (depolarized MMP): 3 µM; for Cells with green JC‐1 monomers (depolarized MMP): 6 µM
[8] = test system: colorectal cancer cell line HCT‐116; details: read-out: IC50 HCT‐116; antiproliferative; ref Han et al., 2022; cited from earlier work

Molecule	IC50 [1]	IC50 [2]	Cytotoxic / antiproliferative activity in words [3]	further results
CCOC(=O)c1[nH]c(N)nc1-c1cccc(NC(=O)c2ccc3cccc(O)c3n2)c1 [Compound 17, Ethyl 2‐amino‐4‐(3‐(8‐hydroxyquinoline‐2‐carboxamido)phenyl)−1H‐imidazole‐5‐carboxylate]	17.1 µM	5.81 µM	low antiproliferative activity	
Nc1nc(-c2cccc(NC(=O)c3ccc4ccccc4n3)c2)c(C(=O)c2ccccc2)[nH]1 [Compound 19, N‐(3‐(2‐amino‐5‐benzoyl‐1H‐imidazol‐4‐yl)phenyl)quinoline‐2‐carboxamide]			completely inactive	
Nc1nc(-c2cccc(NC(=O)c3ccccn3)c2)c(C(=O)c2ccccc2)[nH]1 [Compound 20, N‐(3‐(2‐amino‐5‐benzoyl‐1H‐imidazol‐4‐yl)phenyl)picolinamide]	30.7 µM	24.8 µM		
Nc1nc(-c2cccc(NC(=O)c3cc(Br)c[nH]3)c2)c(C(=O)c2ccccc2)[nH]1 [Compound 21, N‐(3‐(2‐amino‐5‐benzoyl‐1H‐imidazol‐4‐yl)phenyl)‐4‐bromo‐1H‐pyrrole‐2‐carboxamide]			completely inactive	
CCOC(=O)c1[nH]c(N)nc1-c1cccc(NC(=O)c2cc3cc(OC)ccc3[nH]2)c1 [Compound 24, Ethyl 2‐amino‐4‐(3‐(5‐methoxy‐1H‐indole‐2‐carboxamido)phenyl)‐1H‐imidazole‐5‐carboxylate]	12.6 µM	7.57 µM	low antiproliferative activity	
COc1ccc2[nH]c(C(=O)Nc3cccc(-c4nc(N)[nH]c4C(=O)c4ccccc4)c3)cc2c1 [Compound 27, N‐(3‐(2‐amino‐5‐benzoyl‐1H‐imidazol‐4‐yl)phenyl)‐5‐methoxy‐1H‐indole‐2‐carboxamide]	11.7 µM	3.12 µM	hampered the viability of all three tested cell lines	Early apoptotic cells (AnnV+/PI−) (HL‐60 cells [4]): 16.1 ± 0.6%; Necrotic cells (AnnV−/PI+) (HL‐60 cells [4]): 2.5 ± 0.3%; Late apoptotic cells (AnnV+/PI+) (HL‐60 cells [4]): 50.7 ± 0.9%; Living cells (AnnV−/PI−) (HL‐60 cells [4]): 30.5 ± 0.7%; DNA fragmentation (sub‐G1 population) of HL‐60 cells (HL‐60 cells [5]): 53.8 ± 7.3%; Cells with green JC‐1 accumulation (depolarized MMP) (HL‐60 cells [7]): 13.3 ± 1.1%; Cells with green JC‐1 monomers (depolarized MMP) (HL‐60 cells [7]): 42.4 ± 0.8%
Nc1nc(-c2cc(NC(=O)c3cc4cc(Br)ccc4[nH]3)ccc2Cl)c(C(=O)c2ccccc2)[nH]1 [Compound 32, N‐(3‐(2‐amino‐5‐benzoyl‐1H‐imidazol‐4‐yl)‐4‐chlorophenyl)‐5‐bromo‐1H‐indole‐2‐carboxamide]	12.4 µM	7.82 µM	hampered the viability of all three tested cell lines	Late apoptotic cells (AnnV+/PI+) (HL‐60 cells [4]): 11.7 ± 2.6%; Living cells (AnnV−/PI−) (HL‐60 cells [4]): 78.9 ± 1.6%; Concentrations at which arrest in G0/G1 phase occurred (HL‐60 cells [6]): 1 to 6 µM; Effect on cell cycle distribution, in words (HL‐60 cells [6]): significantly disturbed cell cycle distribution
Hemimycalin C				IC50 [8]: 18.6 µM
Hemimycalin D				IC50 [8]: 17.1 µM
Hemimycalin E				IC50 [8]: 8.6 µM

Now from value to molecule, other results behind:

IC50 [1]	IC50 [2]	Molecule	Cytotoxic / antiproliferative activity in words [3]	further results
19.3 µM	14.4 µM	CCOC(=O)c1[nH]c(N)nc1-c1cccc(NC(=O)c2cc3ccccc3[nH]2)c1 [Compound 16, Ethyl 4‐(3‐(1H‐indole‐2‐carboxamido)phenyl)−2‐amino‐1H‐imidazole‐5‐carboxylate]		
13.9 µM	8.95 µM	Nc1nc(-c2cccc(NC(=O)c3ccc4cccc(O)c4n3)c2)c(C(=O)c2ccccc2)[nH]1 [Compound 18, N‐(3‐(2‐amino‐5‐benzoyl‐1H‐imidazol‐4‐yl)phenyl)−8‐hydroxyquinoline‐2‐carboxamide]	low antiproliferative activity	
	6.9 µM	Nc1nc(-c2cccc(NC(=O)c3ccc[nH]3)c2)c(C(=O)c2ccccc2)[nH]1 [Compound 22, N‐(3‐(2‐amino‐5‐benzoyl‐1H‐imidazol‐4‐yl)phenyl)‐1H‐pyrrole‐2‐carboxamide]	low antiproliferative activity	
9.05 µM	5.21 µM	Nc1nc(-c2cccc(NC(=O)c3cc4cc(F)ccc4[nH]3)c2)c(C(=O)c2ccccc2)[nH]1 [Compound 23, N‐(3‐(2‐amino‐5‐benzoyl‐1H‐imidazol‐4‐yl)phenyl)‐5‐fluoro‐1H‐indole‐2‐carboxamide]	hampered the viability of all three tested cell lines	Early apoptotic cells (AnnV+/PI−) (HL‐60 cells [4]): 3.2 ± 0.7%; Late apoptotic cells (AnnV+/PI+) (HL‐60 cells [4]): 15.5 ± 3.9%; Living cells (AnnV−/PI−) (HL‐60 cells [4]): 76.8 ± 3.5%; DNA fragmentation (sub‐G1 population) of HL‐60 cells (HL‐60 cells [5]): 22.9 ± 1.2%; Cells in G2/M phase (HL‐60 cells [6]; 3 µM): 22.4 ± 1.6%; Cells in G2/M phase (HL‐60 cells [6]; 6 µM): 39.2 ± 3.1%; Effect on cell cycle distribution, in words (HL‐60 cells [6]): significantly disturbed cell cycle distribution; Cells with green JC‐1 accumulation (depolarized MMP) (HL‐60 cells [7]): 9.1 ± 0.2%; Cells with green JC‐1 monomers (depolarized MMP) (HL‐60 cells [7]): 13.4 ± 0.8%
	6.34 µM	Nc1nc(-c2cccc(NC(=O)c3cc4ccccc4[nH]3)c2)c(C(=O)c2ccccc2)[nH]1 [Compound 25, N‐(3‐(2‐amino‐5‐benzoyl‐1H‐imidazol‐4‐yl)phenyl)‐1H‐indole‐2‐carboxamide]	low antiproliferative activity	
35 µM	24.8 µM	COc1ccc2[nH]c(C(=O)Nc3cccc(-c4nc(N)[nH]c4C(C)=O)c3)cc2c1 [Compound 26, N‐(3‐(5‐acetyl‐2‐amino‐1H‐imidazol‐4‐yl)phenyl)‐5‐methoxy‐1H‐indole‐2‐carboxamide]		
13 µM	2.91 µM	Nc1nc(-c2cccc(NC(=O)c3cc4cc(Br)ccc4[nH]3)c2)c(C(=O)c2ccccc2)[nH]1 [Compound 28, N‐(3‐(2‐amino‐5‐benzoyl‐1H‐imidazol‐4‐yl)phenyl)‐5‐bromo‐1H‐indole‐2‐carboxamide]	hampered the viability of all three tested cell lines	Early apoptotic cells (AnnV+/PI−) (HL‐60 cells [4]): 23.4 ± 1%; Necrotic cells (AnnV−/PI+) (HL‐60 cells [4]): 2.1 ± 0.4%; Late apoptotic cells (AnnV+/PI+) (HL‐60 cells [4]): 43.4 ± 1.2%; Living cells (AnnV−/PI−) (HL‐60 cells [4]): 31.1 ± 0.8%; DNA fragmentation (sub‐G1 population) of HL‐60 cells (HL‐60 cells [5]): 56.5 ± 2.8%; Cells in G2/M phase (HL‐60 cells [6]; 3 µM): 21.0 ± 0.5%; Effect on cell cycle distribution, in words (HL‐60 cells [6]): significantly disturbed cell cycle distribution; Cells with green JC‐1 accumulation (depolarized MMP) (HL‐60 cells [7]): 10.4 ± 0.2%; Cells with green JC‐1 monomers (depolarized MMP) (HL‐60 cells [7]): 50.3 ± 0.7%
25.3 µM	25 µM	CC(=O)c1[nH]c(N)nc1-c1cccc(NC(=O)c2cc3cc(F)ccc3[nH]2)c1 [Compound 30, N‐(3‐(5‐acetyl‐2‐amino‐1H‐imidazol‐4‐yl)phenyl)‐5‐fluoro‐1H‐indole‐2‐carboxamide]		
14.4 µM	10 µM	CCOC(=O)c1[nH]c(N)nc1-c1cccc(NC(=O)c2cc3cc(F)ccc3[nH]2)c1 [Compound 31, Ethyl 2‐amino‐4‐(3‐(5‐fluoro‐1H‐indole‐2‐carboxamido)phenyl)‐1H‐imidazole‐5‐carboxylate]		
11.5 µM	6.44 µM	Nc1nc(-c2cc(Cl)cc(NC(=O)c3cc4cc(Br)ccc4[nH]3)c2)c(C(=O)c2ccccc2)[nH]1 [Compound 33, N‐(3‐(2‐amino‐5‐benzoyl‐1H‐imidazol‐4‐yl)‐5‐chlorophenyl)‐5‐bromo‐1H‐indole‐2‐carboxamide]	hampered the viability of all three tested cell lines	Late apoptotic cells (AnnV+/PI+) (HL‐60 cells [4]): 15.6 ± 1.8%; Living cells (AnnV−/PI−) (HL‐60 cells [4]): 79.1 ± 1.9%; Cells in G0/G1 phase (HL‐60 cells [6]; 6 µM, control 64.3 ± 1.9%): 74.1 ± 1.4%; Concentrations at which arrest in G0/G1 phase occurred (HL‐60 cells [6]): 3 to 6 µM; Effect on cell cycle distribution, in words (HL‐60 cells [6]): significantly disturbed cell cycle distribution
27 µM	24.3 µM	Cc1ccc(NC(=O)c2cc3cc(Br)ccc3[nH]2)cc1-c1nc(N)[nH]c1C(=O)c1ccccc1 [Compound 34, N‐(3‐(2‐amino‐5‐benzoyl‐1H‐imidazol‐4‐yl)‐4‐methylphenyl)‐5‐bromo‐1H‐indole‐2‐carboxamide]		
11 µM	6.77 µM	Nc1nc(-c2ccc(NC(=O)c3cc4cc(Br)ccc4[nH]3)cc2)c(C(=O)c2ccccc2)[nH]1 [Compound 35, N‐(4‐(2‐amino‐5‐benzoyl‐1H‐imidazol‐4‐yl)phenyl)‐5‐bromo‐1H‐indole‐2‐carboxamide]	hampered the viability of all three tested cell lines	AnnexinV translocation, in words (HL‐60 cells [4]): did not influenced AnnexinV translocation significantly; Cells in G2/M phase (HL‐60 cells [6]; 1 µM): 20.8 ± 0.4%; Effect on cell cycle distribution, in words (HL‐60 cells [6]): significantly disturbed cell cycle distribution

Source: PMC10091778 (Drug Development Research, 2022)
